The structures appear in SMILES notation.

The target in the assay is NAD(P)H dehydrogenase [quinone] 1 (Homo sapiens) (UniProt P15559). In words: Induction of quinone reductase. The essentials: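 Quinone reductase induction measured in cultured mouse Hepa 1c1c7 hepatoma cells, following a previously described method. Activity is reported as CD, the concentration that doubles QR induction, in µg/mL.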
Sequence of NAD(P)H dehydrogenase [quinone] 1 (Homo sapiens) (P15559 whole entry): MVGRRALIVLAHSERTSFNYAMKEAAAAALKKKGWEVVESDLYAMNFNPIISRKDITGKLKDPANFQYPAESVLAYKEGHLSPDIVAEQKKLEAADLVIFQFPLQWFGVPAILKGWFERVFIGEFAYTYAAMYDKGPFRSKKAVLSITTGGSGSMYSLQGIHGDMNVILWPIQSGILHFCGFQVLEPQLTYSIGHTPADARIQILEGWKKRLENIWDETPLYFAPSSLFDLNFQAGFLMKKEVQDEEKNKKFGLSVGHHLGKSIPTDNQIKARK
As for `COc1c(OC)c(O)c2c(=O)cc(-c3ccc(O)cc3)oc2c1O`, the CD was greater than 20 µg/mL.

The molecule `C[C@@H]1CC[C@]2(C(=O)O)CC[C@]3(C)C(=CC[C@@H]4[C@@]5(C)CC[C@H](O)[C@](C)(CO)[C@@H]5CC[C@]43C)[C@@H]2[C@]1(C)O` registered a CD greater than 20 µg/mL.

Regarding `CC(C)=CCC/C(C)=C\CC/C(C)=C\Cc1cc(C(=O)O)ccc1O`, the CD is greater than 20 µg/mL.

In turn, `C=C(C)[C@@H]1CC[C@]2(C(=O)O)CC[C@]3(C)[C@H](CC[C@@H]4[C@@]5(C)CC[C@H](O)C(C)(C)[C@@H]5CC[C@]43C)[C@@H]12` gave a CD greater than 20 µg/mL.

As to `COc1ccc(-c2cc(=O)c3c(O)c(OC)c(OC)c(OC)c3o2)cc1`, the CD was greater than 20 µg/mL.

The molecule `COC(=O)[C@@]1(O)C(OC)=C(OC)C(=O)[C@]12OC(c1ccc(O)cc1)=CC2=O` displayed a CD greater than 20 µg/mL.

`CC1(C)CC[C@]2(C(=O)O)CC[C@]3(C)C(=CC[C@@H]4[C@@]5(C)CC[C@H](O)C(C)(C)[C@@H]5[C@H](O)C[C@]43C)[C@@H]2C1` had a CD greater than 20 µg/mL.

Molecule `CC1(C)CC[C@]2(C(=O)O)CC[C@]3(C)C(=CC[C@@H]4[C@@]5(C)CC[C@H](O)[C@@](C)(CO)[C@@H]5CC[C@]43C)[C@@H]2C1` gave a CD greater than 20 µg/mL.

In the case of `COc1ccc(-c2cc(=O)c3c(O)c(OC)c(O)c(OC)c3o2)cc1`, the CD is greater than 20 µg/mL.

The record behind these values is ChEMBL document CHEMBL1141763, “Limnophilaspiroketone, a highly oxygenated phenolic derivative from Limnophila geoffrayi” (J Nat Prod, 2005).
